Measured values gathered from unrelated publications.
Compare with care: the assays were run in different laboratories. In brackets after ≈: the same amount, converted by molar mass.
Organism: Staphylococcus aureus

| Compound | assay | system | conditions | quantity | result |
| --- | --- | --- | --- | --- | --- |
| O=C(Sc1cccccc1=O)c1cccc(C(F)(F)F)c1 | microbial growth, broth dilution | ATCC29213 | – | MIC80 | > 100 µM |
| O=C1NC(=S)N/C1=C\c1c2ccccc2c(-c2ccc(N(c3ccccc3)c3ccccc3)cc2)c2ccccc12 | microbial killing, broth dilution | ATCC25923 | – | MBC | > 1000 µg/mL |
| O=C(Sc1cccccc1=O)c1ccccc1C(F)(F)F | microbial growth, broth dilution | ATCC29213 | – | MIC80 | 100 µM (≈ 31 µg/mL) |
| CNC(=O)c1cc(Oc2ccc(NC(=O)Nc3ccc(Cl)c(C(F)(F)F)c3)c(F)c2)ccn1 | microbial growth | NCTC8325 | – | MIC | 3 µM (≈ 1.45 µg/mL) |
| CC(=O)NC[C@H]1CN(c2ccc(N3CCOCC3)c(F)c2)C(=O)O1 | microbial killing, broth dilution | NRS107 | – | MBC | 16 µM |
| COc1ccc2nc(-n3nc(C)c4c3-c3ccccc3C4=O)sc2c1 | microbial growth, well diffusion | NCIM5021 | 250 µg/mL | inhibition zone | 12 mm |
| O=C(Nc1c[nH]nc1-c1nc2ccc(CN3CCOCC3)cc2[nH]1)NC1CC1 | microbial growth | NCTC8325 | – | MIC | > 30 µM |
| O=C(O)CN1C(=O)/C(=C/c2ccc(-c3ccc(N(c4ccccc4)c4ccccc4)cc3)c3ccccc23)NC1=S | microbial killing, broth dilution | ATCC25923 | – | MBC | > 1000 µg/mL |
| CC(C)c1nn(-c2nc3ccc(Br)cc3s2)c2c1C(=O)c1ccccc1-2 | microbial growth, well diffusion | NCIM5021 | 1000 µg/mL | inhibition zone | 12 mm |
| O=C1NC(=O)[C@@H](c2cn3c4c(cccc24)CCC3)[C@@H]1c1c[nH]c2ccccc12 | microbial growth | NCTC8325 | – | MIC | > 30 µM |
| CCOC(=O)C1=C(C)N2NC(C)(c3ccccc3O)N(C(Cc3c[nH]c4ccccc34)C(=O)O)C2=NC1c1ccc(Cl)cc1 (centres unmarked) | microbial growth | ATCC25923 | 15 µg/mL, 24 h | inhibition zone | 30 mm |
| CC(C)Cc1nn(-c2nc3ccc(Cl)cc3s2)c2c1C(=O)c1ccccc1-2 | microbial growth, well diffusion | NCIM5021 | 500 µg/mL | inhibition zone | 11 mm |
| Cc1cc(NC(=O)Nc2ccc3c(c2)OC(F)(F)O3)ccc1Cl | microbial growth | NCTC8325 | – | MIC | 0.5 µM (≈ 0.17 µg/mL) |
| O=C1NC(=S)S/C1=C\c1c2ccccc2c(-c2ccc(N(c3ccccc3)c3ccccc3)cc2)c2ccccc12 | microbial killing, broth dilution | ATCC43300 | – | MBC | > 1000 µg/mL |
| CC(C)Cc1nn(-c2nc3ccc(Br)cc3s2)c2c1C(=O)c1ccccc1-2 | microbial growth, well diffusion | NCIM5021 | 250 µg/mL | inhibition zone | 11 mm |
| CCCCCCCCCCCCCC(O)CC(O)CO (centres unmarked) | microbial growth, broth dilution | ATCC29213 | – | IC50 | 17.2 µg/mL (≈ 59.6 µM) |
| CC[C@@H]1C(=O)N(C)c2cnc(Nc3ccc(C(=O)N[C@H]4CC[C@H](N5CCN(CC6CC6)CC5)CC4)cc3OC)nc2N1C(C)C | microbial growth | NCTC8325 | – | MIC | > 30 µM |
| O=C(N/N=C/c1ccc([N+](=O)[O-])o1)c1ccc(O)cc1 | microbial growth | ATCC700699 | – | MIC90 | 15.6 µg/mL (≈ 56.8 µM) |
| CNC(=O)c1cc(Oc2ccc(NC(=O)Nc3cc(C(C)(C)C)nn3-c3ccc4ncccc4c3)c(F)c2)ccn1 | microbial growth | NCTC8325 | – | MIC | > 30 µM |

| Compound | assay | system | conditions | quantity | result |
| --- | --- | --- | --- | --- | --- |
| O=C1NC(=S)S/C1=C\c1ccc(-c2ccc(N(c3ccccc3)c3ccccc3)cc2)cc1 | microbial killing, broth dilution | ATCC6538 | – | MBC | > 1000 µg/mL |
| CC1(C)S[C@@H]2[C@H](NC(=O)[C@H](N)c3ccccc3)C(=O)N2[C@H]1C(=O)O | microbial growth, agar dilution | ATCC25923 | 26.93 µM | inhibition | 100% |
| O=C(O)CN1C(=O)/C(=C/c2ccc(-c3ccc(N(c4ccccc4)c4ccccc4)cc3)c3ccccc23)SC1=S | microbial killing, broth dilution | ATCC6538 | – | MBC | > 1000 µg/mL |
| CN[C@H](CC(C)C)C(=O)N[C@H]1C(=O)N[C@@H](CC(N)=O)C(=O)N[C@H]2C(=O)N[C@H]3C(=O)N[C@H](C(=O)N[C@H](C(=O)O)c4cc(O)cc(O)c4-c4cc3ccc4O)[C@H](O)c3ccc(c(Cl)c3)Oc3cc2cc(c3O[C@@H]2O[C@H](CO)[C@@H](O)[C@H](O)[C@H]2O[C@H]2C[C@](C)(N)[C@H](O)[C@H](C)O2)Oc2ccc(cc2Cl)[C@H]1O | microbial growth, disc diffusion | ATCC29213 | 62.5 µg/disc, 24 h | inhibition zone | 18 mm |
| Cc1ccc2nc(-n3nc(C(C)C)c4c3-c3ccccc3C4=O)sc2c1 | microbial growth, well diffusion | NCIM5021 | 1000 µg/mL | inhibition zone | 14 mm |
| O=C1NC(=S)S/C1=C\c1ccc(-c2ccc(N(c3ccccc3)c3ccccc3)cc2)c2ccccc12 | microbial killing, broth dilution | ATCC25923 | – | MBC | > 1000 µg/mL |
| COc1cc2ncnc(Nc3ccc(F)c(Cl)c3)c2cc1OCCCN1CCOCC1 | microbial growth | NCTC8325 | – | MIC | > 30 µM |
| C#CCCCCCCCCC=CCC(O)CC(O)CO (centres unmarked) | microbial growth, broth dilution | ATCC33591 MRSA | drug-resistant strain | IC50 | > 200 µg/mL |
| COc1ccc2nc(-n3nc(C(C)C)c4c3-c3ccccc3C4=O)sc2c1 | microbial growth, well diffusion | NCIM5021 | 1000 µg/mL | inhibition zone | 11 mm |
| O=C(Cc1ccccc1)Sc1cccccc1=O | microbial growth, broth dilution | ATCC29213 | – | MIC80 | > 100 µM |
| O=C(O)CN1C(=O)/C(=C/c2ccc(-c3ccc(N(c4ccccc4)c4ccccc4)cc3)cc2)SC1=S | microbial killing, broth dilution | ATCC6538 | – | MBC | 7.8 µg/mL |
| CC(C)c1cccc(=O)c(O)c1 | microbial growth, broth dilution | ATCC29213 | – | MIC80 | 66.7 µM (≈ 11 µg/mL) |
| C#CCCCCCCCCCCCC(O)CC(O)CO (centres unmarked) | microbial growth, broth dilution | ATCC29213 | – | IC50 | 3.26 µg/mL (≈ 11.5 µM) |
| O=C(N[C@H](CO)[C@H](O)c1ccc([N+](=O)[O-])cc1)C(Cl)Cl | microbial growth | ATCC700699 | – | MIC90 | 62.5 µg/mL (≈ 193 µM) |
| O=C(Sc1cccccc1=O)c1ccc(C(F)(F)F)cc1 | microbial growth, broth dilution | ATCC29213 | – | MIC80 | > 100 µM |
| CC(C)c1nn(-c2nc3ccc(Cl)cc3s2)c2c1C(=O)c1ccccc1-2 | microbial growth, well diffusion | NCIM5021 | 500 µg/mL | inhibition zone | 11 mm |
| O=C(O)CN1C(=O)/C(=C/c2c3ccccc3c(-c3ccc(N(c4ccccc4)c4ccccc4)cc3)c3ccccc23)NC1=S | microbial killing, broth dilution | ATCC25923 | – | MBC | > 1000 µg/mL |
| O=S(=O)(c1cccc2cnccc12)N1CCCNCC1 | microbial growth | NCTC8325 | – | MIC | > 30 µM |
| Cc1nn(-c2nc3ccccc3s2)c2c1C(=O)c1ccccc1-2 | microbial growth, well diffusion | NCIM5021 | 250 µg/mL | inhibition zone | 10 mm |
